The results in this text go back to ChEMBL document CHEMBL2040847, “Overcoming clopidogrel resistance: discovery of vicagrel as a highly potent and orally bioavailable antiplatelet agent” (J Med Chem, 2012).

Data set [1] has as its system Rattus norvegicus. Description: Antiplatelet activity in Wistar rat assessed as inhibition of ADP-induced platelet aggregation at 3 mg/kg, po measured after 2 hrs by Born's method. The class given is functional. The arrangement: scale not given: the % may be the effect or the level left. Put shortly:
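Oral dosing at 3 mg/kg, CMC as vehicle, groups of 10 rats. At 2 h the rats were anesthetized with pentobarbital sodium and blood was drawn from the abdominal aorta. Ex vivo aggregation was induced with ADP 1.2 μM and read on an aggregometer (Born's method). Values are mean ± SD, n = 10, statistics versus vehicle.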

Data set [2] can be described thus: Toxicity in beagle dog assessed as maximum tolerated dose. It is filed as organism-based, Canis lupus familiaris. The note with it: in vivo. Put shortly:
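Single-dose oral study in beagle dogs, run in a GLP laboratory. Both the no-observed-adverse-effect level and the maximal tolerated dose were determined.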

The test system of data set [3] is Rattus norvegicus. Nature of the data set: Tmax in Sprague-Dawley rat assessed as clopidogrel thioacetate level at 24 umol/kg, po. The class given is ADME, organism-based. As to conditions: in vivo; call rule not given here.
Data set [4] relates to Rattus norvegicus. Description: Cmax in Sprague-Dawley rat assessed as clopidogrel thioacetate level at 24 umol/kg, po. The class given is ADME, organism-based. The note with it: in vivo. Also noted: dose 24 umol/kg, route oral.
In data set [5] the test system is Liver microsomes. Nature of the data set: Drug metabolism in rat liver microsomes assessed as NADPH-dependent active metabolite glutathione adducts 4 formation at 20 uM after 30 mins by LC-MS/MS analysis. It is filed as ADME, Microsome. The note with it: 0.5 h. Put shortly: (§1)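 Pooled SD rat liver microsomes (1.0 mg/mL protein) with compound 20 μM (diluted from 10 mM DMSO stock), NADPH 1.0 mM and glutathione 10 mM in 100 mM potassium phosphate pH 7.4. Incubated 30 min at 37 °C; controls lacked NADPH. Quenched with ice-cold 10% TCA and centrifuged. Supernatant analysed by LC-MS/MS (phenyl column, positive ESI), monitoring AMGS adducts at m/z 661 (SIM).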

Data set [6] relates to Liver microsomes. Nature of the data set: Drug metabolism in rat liver microsomes assessed as NADPH-dependent active metabolite glutathione adducts 2 formation at 20 uM after 30 mins by LC-MS/MS analysis. It is filed as ADME, Microsome. As to conditions: 0.5 h. In outline: as §1
For orientation: Liver microsomes are a subcellular fraction often used to study metabolism.

Data set [7] concerns Liver microsomes. Nature of the data set: Drug metabolism in rat liver microsomes assessed as NADPH-dependent active metabolite glutathione adducts 3 formation at 20 uM after 30 mins by LC-MS/MS analysis. As to conditions: 0.5 h. The class given is ADME, Microsome. In outline: as §1
The test system of data set [8] is Liver microsomes. Description: Drug metabolism in rat liver microsomes assessed as NADPH-dependent active metabolite glutathione adducts 1 formation at 20 uM after 30 mins by LC-MS/MS analysis. The class given is ADME, Microsome. The note with it: 0.5 h. Put shortly: as §1
Data set [9] has as its system Liver microsomes. Nature of the data set: Drug metabolism in rat liver microsomes assessed as NADPH-dependent active metabolite glutathione adducts formation at 20 uM after 30 mins by LC-MS/MS analysis in presence of NADPH and GSH. It is filed as ADME, Microsome. As to conditions: 0.5 h. In outline: as §1
Data set [10] deals with Rattus norvegicus. Nature of the data set: Half life in Sprague-Dawley rat assessed as clopidogrel thioacetate level at 24 umol/kg, po. The class given is ADME, organism-based. The note with it: in vivo.
The subject of data set [11] is Rattus norvegicus. Nature of the data set: AUC (0 to infinity) in Sprague-Dawley rat […] at 24 umol/kg, po. It is filed as ADME, organism-based, Plasma. Also noted: dose 24 umol/kg, route oral, time infinity. As to conditions: in vivo.
For data set [12], the system named is Mus musculus. Description: Toxicity in mouse assessed as mortality at 5000 mg/kg, po measured after 14 days. It is filed as organism-based. Also noted: dose 5000 mg/kg, route oral. As to conditions: in vivo, 336 h. In outline: (§2)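 Single-dose study in a GLP laboratory. Deaths were recorded, and the liver and other organs were assessed for injury or adverse effects.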

The subject of data set [13] is Mus musculus. Nature of the data set: Toxicity in mouse assessed as liver injury at 5000 mg/kg, po measured after 14 days. The note with it: in vivo, 336 h. The arrangement: dose 5000 mg/kg, route oral. The class given is organism-based. Put shortly: as §2
The test system of data set [14] is Mus musculus. Description: Toxicity in mouse assessed as tissue injury at 5000 mg/kg, po measured after 14 days. The note with it: in vivo, 336 h. It is filed as organism-based. The arrangement: dose 5000 mg/kg, route oral. In outline: as §2
The nature of data set [15]: Toxicity in beagle dog assessed as no-observed adverse effect level. As to conditions: in vivo. The class given is organism-based, Canis lupus familiaris.

As to `COC(=O)[C@H](c1ccccc1Cl)N1CCc2sccc2C1.O=S(=O)(O)O` [CLOPIDOGREL BISULFATE], the Activity in the data set on Rattus norvegicus [1] was found to be 73.7%. `CCC(C)(C)C(=O)Oc1cc2c(s1)CCN([C@H](C(=O)OC)c1ccccc1Cl)C2`: the Activity in the data set with Rattus norvegicus [1] came to 70%. The same measure, in the same setting: next, `COC(=O)[C@H](c1ccccc1Cl)N1CCc2sc(OC(=O)/C=C/c3ccccc3)cc2C1`: 84.7%; `COC(=O)[C@H](c1ccccc1Cl)N1CCc2sc(OC(=O)OC(C)C)cc2C1`: 50.2%. On to `COC(=O)[C@H](c1ccccc1Cl)N1CCc2sc(OC(=O)N3CCCC3)cc2C1`, for which the Activity with Rattus norvegicus [1] came out at 80.9%.

`CC(=O)Oc1cc2c(s1)CCN(C(C(=O)C1CC1)c1ccccc1F)C2` (stereo not given) [PRASUGREL]: the Activity with Rattus norvegicus [1] was determined as 32.1%.

Consider `COC(=O)[C@H](c1ccccc1Cl)N1CCc2sc(OC(=O)C(C)(C)C)cc2C1`, for which the Activity in the data set on Rattus norvegicus [1] was determined as 63.4%. As for `COC(=O)[C@H](c1ccccc1Cl)N1CCc2sc(OC(=O)c3ccc(OC)cc3)cc2C1`, the Activity in the data set with Rattus norvegicus [1] came out at 82.6%. Consider `COC(=O)[C@H](c1ccccc1)N1CCc2sc(OC(C)=O)cc2C1`, for which, in the data set with Rattus norvegicus [1], the Activity worked out at 81.1%. As to `COC(=O)[C@H](c1ccccc1Cl)N1CCc2sc(OC(=O)c3ccccc3OC(C)=O)cc2C1`, in the data set on Rattus norvegicus [1], the Activity turned out to be 77.9%. In the case of `COC(=O)[C@H](c1ccccc1Cl)N1CCc2sc(OC(=O)c3ccccc3)cc2C1`, in the data set on Rattus norvegicus [1], the Activity was determined as 60.1%. `COC(=O)[C@H](c1ccccc1Cl)N1CCc2sc(OC(=O)c3ccc([N+](=O)[O-])cc3)cc2C1`: the Activity in the data set on Rattus norvegicus [1] is 75.6%. Take `COC(=O)[C@H](c1ccccc1Cl)N1CCc2sc(OC(=O)N(C)C)cc2C1`: in the data set with Rattus norvegicus [1], the Activity was 67.7%.

The MTD is the highest dose tested that stayed within the study's limit of toxicity. Broadly, the Tmax is the time at which the peak concentration occurs. For orientation: Cmax means the maximum level reached in the sampled fluid or tissue. For orientation: AUC means concentration integrated over time. For orientation: NOAEL means the highest dose or exposure tested at which no adverse effect was seen. `COC(=O)[C@H](c1ccccc1Cl)N1CCc2sc(OC(C)=O)cc2C1` [SUMECIGREL]: the MTD in data set [2] is above 2000 mg/kg. The time to peak (Tmax) with Rattus norvegicus [3] was determined as 1.17 h. Also, in the data set on Rattus norvegicus [4], the maximum concentration (Cmax) is 67.2 ng/mL. Also, the Drug metabolism result in the data set on Liver microsomes [5], with Liver microsomes [6], in the data set on Liver microsomes [7], in the data set on Liver microsomes [8] and in the data set with Liver microsomes [9] was “Active” throughout. Besides, the Activity in the data set with Rattus norvegicus [1] is 34.6%; in the data set with Mus musculus [12], “Non-toxic”; in the data set with Mus musculus [13], “Toxic”; with Mus musculus [14], “Non-toxic”. In the data set on Rattus norvegicus [10], the t1/2 was 2.19 h. The compound also had an AUC with Rattus norvegicus [11] of 211 ng·h/mL. In addition, in data set [15], the NOAEL was 300 mg/kg.

For `CCCC(=O)Oc1cc2c(s1)CCN([C@H](C(=O)OC)c1ccccc1Cl)C2`, the Activity in the data set on Rattus norvegicus [1] came out at 52.8%. Same read-out and setting: next, `COC(=O)[C@H](c1ccccc1Cl)N1CCc2sc(OC(=O)OCc3ccccc3)cc2C1`: 72.2%. Take `COC(=O)Oc1cc2c(s1)CCN([C@H](C(=O)OC)c1ccccc1Cl)C2`: the Activity with Rattus norvegicus [1] came out at 38.6%. Turning to `COC(=O)[C@H](c1ccccc1F)N1CCc2sc(OC(C)=O)cc2C1`, the Activity in the data set with Rattus norvegicus [1] was 62.9%. `COC(=O)[C@H](c1ccccc1Cl)N1CCc2sc(OC(=O)c3cccnc3)cc2C1`: in the data set with Rattus norvegicus [1], the Activity amounted to 45.1%. On to `CCC(=O)Oc1cc2c(s1)CCN([C@H](C(=O)OC)c1ccccc1Cl)C2`, for which the Activity in the data set on Rattus norvegicus [1] was 46.7%. With `COC(=O)[C@H](c1ccccc1Cl)N1CCc2sccc2C1` [CLOPIDOGREL], the Tmax in the data set with Rattus norvegicus [3] amounted to 0.583 h. For the same compound, the peak concentration (Cmax) in the data set with Rattus norvegicus [4] stood at 6.93 ng/mL. The Drug metabolism entry in the data set with Liver microsomes [5], in the data set with Liver microsomes [6], in the data set with Liver microsomes [7], in the data set on Liver microsomes [8] and with Liver microsomes [9] was “Active” throughout. Further, the t1/2 in the data set on Rattus norvegicus [10] came to 2.48 h. In the data set with Rattus norvegicus [11], this compound registered an AUC of 32.2 ng·h/mL.

Consider `COC(=O)[C@H](c1ccccc1Cl)N1CCc2sc(OC(=O)COc3ccccc3)cc2C1`, for which, in the data set on Rattus norvegicus [1], the Activity turned out to be 75.4%. On the same count and under the same terms, for `COC(=O)[C@H](c1ccccc1Cl)N1CCc2sc(OC(=O)OCC(C)C)cc2C1` the value was 65.6%.

For `COC(=O)C(c1ccccc1Cl)N1CCc2sc(OC(C)=O)cc2C1` (racemic), the Activity with Rattus norvegicus [1] amounted to 63.7%. With `COC(=O)[C@@H](c1ccccc1Cl)N1CCc2sc(OC(C)=O)cc2C1`, in the data set on Rattus norvegicus [1], the Activity stood at 68.4%.

For `COC(=O)[C@H](c1ccccc1Cl)N1CCC2SC(=O)C=C2C1` (stereo not given in full) [CLOPIDOGREL THIOLACTONE], the Activity in the data set on Rattus norvegicus [1] is 48.6%. For the compound `CCOC(=O)Oc1cc2c(s1)CCN([C@H](C(=O)OC)c1ccccc1Cl)C2`, the Activity with Rattus norvegicus [1] came to 53%. Turning to `COC(=O)[C@H](c1ccccc1Cl)N1CCc2sc(OC(=O)Cc3ccccc3)cc2C1`, the Activity in the data set with Rattus norvegicus [1] was 53.8%.
